{"source": "ChEMBL document CHEMBL4813947", "about": "“New dual ATP-competitive inhibitors of bacterial DNA gyrase and topoisomerase IV active against ESKAPE pathogens” (Eur J Med Chem, 2021)", "key": {"[1]": {"experiment": "Ratio of genotoxicity in CHO-K1 cells by invitro micronucleus test to MIC for Enterococcus faecalis ATCC 29212", "type": "toxicity, cell-based", "settings": "hamster"}, "Escherichia coli [2]": {"system": "Escherichia coli", "experiment": "Antibacterial activity against Escherichia coli MG1655 in presence of efflux pump inhibitor PAbetaN assessed as inhibition of bacterial growth by CLSI protocol based broth microdilution assay", "type": "functional"}, "Staphylococcus aureus [3]": {"system": "Staphylococcus aureus", "experiment": "Antibacterial activity against methicillin-resistant Staphylococcus aureus ATCC 43300 harboring GyrB T173A mutant assessed as inhibition of bacterial growth by CLSI protocol based broth microdilution assay", "type": "functional", "procedure,_shortened": "(§1)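 Minimum inhibitory concentration by standard serial broth microdilution following CLSI guidelines. Medium was MHBII broth (22 g/L powder: beef extract, casein acid hydrolysate, starch), with MHBII agar (14 g agar per L broth). Where noted, assayed without and with efflux pump substrate phenylalanine-arginine β-naphthylamide (PAβN).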"}, "Escherichia coli [4]": {"system": "Escherichia coli", "experiment": "Antibacterial activity against wild type Escherichia coli MG1655 assessed as inhibition of bacterial growth by CLSI protocol based broth microdilution assay", "type": "functional", "procedure,_shortened": "as §1"}, "Staphylococcus aureus [5]": {"system": "Staphylococcus aureus", "experiment": "Ratio of MIC for vancomycin-resistant Staphylococcus aureus ATCC 700699 harboring GyrB R144I mutant to MIC for vancomycin-resistant wild type Staphylococcus aureus ATCC 700699", "type": "functional"}, "DNA gyrase": {"target": "DNA gyrase (Staphylococcus aureus, UniProt P0A0K8+P20831)", "experiment": "Inhibition of Staphylococcus aureus DNA gyrase assessed reduction in supercoiling of relaxed pNO1 DNA measured after 30 mins by fluorescence assay"}, "[6]": {"system": "human topoisomerase 2alpha", "experiment": "Selectivity ratio of IC50 for inhibition of human topoisomerase 2alpha to IC50 for inhibition of Staphylococcus aureus topoisomerase IV", "type": "toxicity", "settings": "read-out: Ratio IC50"}, "Staphylococcus aureus [7]": {"system": "Staphylococcus aureus", "experiment": "Antibacterial activity against methicillin-resistant wild type Staphylococcus aureus ATCC 43300 assessed as inhibition of bacterial growth by CLSI protocol based broth microdilution assay", "type": "functional", "procedure,_shortened": "as §1"}, "Staphylococcus aureus [8]": {"system": "Staphylococcus aureus", "experiment": "Ratio of MIC for methicillin-resistant Staphylococcus aureus ATCC 43300 harboring GyrB R144I mutant to MIC for methicillin-resistant wild type Staphylococcus aureus ATCC 43300", "type": "functional"}, "[9]": {"experiment": "Ratio of genotoxicity in CHO-K1 cells in presence of rat liver S9 fraction by invitro micronucleus test to MIC for methicillin-resistant wild type Staphylococcus aureus ATCC 43300", "type": "toxicity, cell-based", "settings": "CHO-K1 cells with rat liver S9 fraction"}, "MCF7": {"system": "MCF7", "experiment": "Cytotoxicity against human MCF-7 cells upto 100 uM by lactate dehydrogenase assay", "type": "cell-based", "procedure,_shortened": "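HepG2 or MCF-7 cells grown in EMEM with 2 mM L-glutamine, penicillin/streptomycin, 10% FBS at 37 °C, 5% CO2; LDH release kit per manufacturer, test concentrations up to 100 µM.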"}, "Staphylococcus aureus [10]": {"system": "Staphylococcus aureus", "experiment": "Antibacterial activity against methicillin-resistant Staphylococcus aureus ATCC 43300 harboring GyrB R144I mutant assessed as inhibition of bacterial growth by CLSI protocol based broth microdilution assay", "type": "functional", "procedure,_shortened": "as §1"}}}
{"smiles": "Cc1[nH]c(C(=O)Nc2nc3c(OCc4ccsc4)cc(C(=O)O)cc3s2)c(Cl)c1Cl", "values": [{"measurement": "selectivity ratio", "setting": "[1]", "value": 495}, {"measurement": "MIC", "setting": "Escherichia coli [2]", "value": 0.125, "unit": "µg/mL"}, {"measurement": "MIC", "setting": "Staphylococcus aureus [3]", "value": 0.125, "unit": "µg/mL"}, {"measurement": "MIC", "setting": "Escherichia coli [4]", "value": "> 64", "unit": "µg/mL"}, {"measurement": "Ratio", "setting": "Staphylococcus aureus [5]", "value": 2}, {"measurement": "IC50", "setting": "DNA gyrase", "value": "< 10", "unit": "nM"}, {"measurement": "selectivity ratio", "setting": "[6]", "value": 54}, {"measurement": "MIC", "setting": "Staphylococcus aureus [7]", "value": 0.0625, "unit": "µg/mL"}, {"measurement": "Ratio", "setting": "Staphylococcus aureus [8]", "value": 4}, {"measurement": "selectivity ratio", "setting": "[9]", "value": 478}, {"measurement": "Activity", "setting": "MCF7", "value": "Non-Toxic"}, {"measurement": "MIC", "setting": "Staphylococcus aureus [10]", "value": 0.25, "unit": "µg/mL"}]}
